This is an account of results in ChEMBL document CHEMBL1157729, “Structure-activity relationship and mechanism of action studies of manzamine analogues for the control of neuroinflammation and cerebral infections” (J Med Chem, 2010).

≈ marks a conversion by molar mass, not a printed value. Calls of active or inactive are those of the source. The calls are words filed in the database; no cut-off is given here.

Data set [1] has as its system Plasmodium berghei. As to the kind of experiment: Antiplasmodial activity against Plasmodium berghei NK65 infected in Swiss Webster mice (Mus musculus) assessed as survivability at 10 mg/kg, intraperitoneally administered 1 day after infection for 3 days measured after 28 days post infection. In kind it is functional, organism-based. The arrangement: dose 10 mg/kg.

Data set [2] is described as follows: Antineuroinflammatory activity in LPS-stimulated rat neonatal microglia assessed as drug level causing 50% PMA-induced LDH release preincubated 15 mins prior to PMA challenge measured after 70 mins. It counts as functional. A digest of the protocol:
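Neonatal rat microglia (2 × 10^5/well) primed with E. coli LPS 0.3 ng/mL for 17 h at 35.9 °C, washed with HBSS, given compound (0.01–10 μM) or DMSO 15 min, then PMA 1 μM; LDH read spectrophotometrically after 70 min; LDH50 relative to Triton X-100 (0.1%) release; duplicates.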
(LDH in the medium is a marker of cell lysis.)

The test system of data set [3] is Plasmodium berghei. Nature of the data set: Toxicity in Plasmodium berghei NK65 infected Swiss Webster mice (Mus musculus) assessed as weight loss at 10 mg/kg, intraperitoneally administered 1 day after infection measured after 28 days post infection. In kind it is organism-based. On the set-up: dose 10 mg/kg, route intraperitoneal. Conditions: in vivo, ip, 672 h.

Data set [4] in a line: Antineuroinflammatory activity in LPS-stimulated rat neonatal microglia assessed as inhibition of PMA-induced TXB2 production preincubated 15 mins prior to PMA challenge measured after 70 mins. It counts as functional, cell-based.
For data set [5], the system named is Plasmodium berghei. Nature of the data set: Antiplasmodial activity against Plasmodium berghei NK65 infected in Swiss Webster mice (Mus musculus) at 10 mg/kg, intraperitoneally administered 1 day after infection for 3 days. In kind it is functional. Conditions: route intraperitoneal.
For data set [6], the system named is Plasmodium berghei. Nature of the data set: Antiplasmodial activity against Plasmodium berghei NK65 infected in Swiss Webster mice (Mus musculus) assessed as parasitaemia cure at 10 mg/kg, intraperitoneally administered 1 day after infection measured after 28 days post infection. It counts as functional. Conditions: route intraperitoneal.
Data set [7] deals with Plasmodium berghei. Nature of the data set: Antiplasmodial activity against Plasmodium berghei NK65 infected in Swiss Webster mice (Mus musculus) assessed as suppression of parasitaemia at 10 mg/kg, intraperitoneally administered 1 day after infection for 3 days measured after 7 days post infection relative to control. It counts as functional. Conditions: route intraperitoneal.

Data set [8] in a line: Selectivity index, ratio of IC50 for african green monkey (Cercopithecus aethiops) Vero cells to IC50 for chloroquine-sensitive Plasmodium falciparum. It counts as toxicity, cell-based.
In data set [9] the test system is Plasmodium berghei. As to the kind of experiment: Antiplasmodial activity against Plasmodium berghei NK65 infected in Swiss Webster mice (Mus musculus) assessed as suppression of parasitaemia at 10 mg/kg, intraperitoneally administered 1 day after infection for 3 days measured after 5 days post infection relative to control. In kind it is functional. Particulars: route intraperitoneal.

Data set [10] is described as follows: Selectivity index, ratio of IC50 for african green monkey (Cercopithecus aethiops) Vero cells to IC50 for chloroquine-resistant Plasmodium falciparum W2. In kind it is toxicity, cell-based.
Data set [11] in a line: Antineuroinflammatory activity in LPS-stimulated rat neonatal microglia assessed as inhibition of PMA-induced superoxide anion production preincubated 15 mins prior to PMA challenge measured after 70 mins. It counts as functional, cell-based.
In data set [12] the test system is Mycobacterium tuberculosis. As to the kind of experiment: Antimycobacterial activity against Mycobacterium tuberculosis. In kind it is functional.
In a further data set the test system is Candida albicans. As to the kind of experiment: Antifungal activity against Candida albicans ATCC 90028. In kind it is functional, organism-based. A digest of the protocol:
(§1)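 Broth microdilution per modified CLSI method; samples serially diluted in 20% DMSO/saline, tested in duplicate; inocula set by OD630 of suspensions in incubation broth; growth read at 630 nm before and after incubation; amphotericin B drug control.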

Data set [13] relates to Mycobacterium intracellulare. As to the kind of experiment: Antimycobacterial activity against Mycobacterium intracellular ATCC 23068. It counts as functional, organism-based. Put shortly: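 Modified Franzblau method; samples serially diluted in 20% DMSO/saline, tested in duplicate; inoculum set by OD630; fluorescence read at 544ex/590em before and after incubation; ciprofloxacin drug control.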

The test system of data set [14] is Plasmodium falciparum. Nature of the data set: Antiplasmodial activity against chloroquine-sensitive Plasmodium falciparum D6 after 72 hrs by LDH assay. It counts as functional, organism-based. Conditions: Plasmodium falciparum, D6, 72 h; read-out: IC50.
A further data set concerns Vero. As to the kind of experiment: Cytotoxicity against african green monkey Vero cells up to 4.6 ug/mL after 48 hrs by neutral red assay. In kind it is cell-based. Particulars: chlorocebus sabaeus. Put shortly:
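Vero cells were seeded at 25,000 cells/well and incubated for 24 h, then exposed to serially diluted samples for 48 h. Viable cells were counted by Neutral Red assay, with doxorubicin as positive control. IC50 was taken from dose-response curves.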

Data set [15] has as its system Plasmodium falciparum. Nature of the data set: Antiplasmodial activity against chloroquine-resistant Plasmodium falciparum W2 after 72 hrs by LDH assay. In kind it is functional, organism-based. Conditions: Plasmodium falciparum, W2, 72 h; read-out: IC50.
Data set [16] can be described thus: Cytotoxicity against LPS-stimulated rat neonatal microglia assessed as LDH release. Put shortly:
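Rat neonatal microglia (2×10^5/well) primed with E. coli LPS (0.3 ng/mL) for 17 h at 35.9 °C. Washed into HBSS, given compound (0.01-10 μM) or DMSO for 15 min, then PMA (1 μM) for 70 min, in duplicate. LDH release read spectrophotometrically. LDH50 is the concentration giving 50% of the LDH release seen with 0.1% Triton X-100.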

The next data set has as its system Cryptococcus neoformans. Nature of the data set: Antifungal activity against Cryptococcus neoformans ATCC 90113. In kind it is functional, organism-based. A digest of the protocol: as §1

The IC50 is the midpoint of a concentration-inhibition curve. For orientation: MIC means the lowest concentration that inhibits growth of the organism. In the case of `Oc1cccc2c1[nH]c1c(C3=C[C@@]4(O)CC/C=C\CCCCN5CC[C@@H]3[C@]3(CC6/C=C\CCCCN6[C@H]34)C5)nccc12` (stereo partly drawn), the outcome in the data set on Plasmodium berghei [1] was Active. The Activity was >10 µM in data set [2]; “Toxic” in the data set on Plasmodium berghei [3]; 80% in the data set with Plasmodium berghei [6]; 100% in the data set on Plasmodium berghei [7]; 100% in the data set on Plasmodium berghei [9]. In addition, the IC50 in [4] was 500 nM; in data set [11], > 10000 nM. Also, the MST in the data set with Plasmodium berghei [5] was > 28 days. Moreover, the “Ratio IC50” value in [8] worked out at 180; in data set [10] (vero), 140. Further, the selectivity ratio in data set [10] (Vero cells, read-out: Ratio IC50) stood at 25. In data set [12], this molecule gave an MIC of 0.91 µg/mL (≈ 1.61 µM).

On to `O[C@]12C=C(C3NCCc4c3[nH]c3ccccc43)[C@@H]3CCN(CCCC/C=C\CC1)C[C@@]31C[C@@H]3/C=C\CCCCN3[C@H]12` (stereo partly drawn) [MANZAMINE D], for which the Activity in [2] is 1 µM; in the data set on Vero, “Non-toxic”; in data set [16], “Toxic”. Besides, the IC50 was determined as 2100 nM in [4]; 15 µg/mL (≈ 27.1 µM) with Candida albicans; 0.1 µg/mL (≈ 0.181 µM) in data set [13]; 0.09 µg/mL (≈ 0.163 µM) with Plasmodium falciparum [14]; 0.088 µg/mL (≈ 0.159 µM) with Plasmodium falciparum [15]; 2450 nM in [11]. In addition, half-maximal inhibition in the data set with Cryptococcus neoformans (IC50) required 0.8 µg/mL (≈ 1.45 µM).
